Columns and labels:
[1] = tested on: Lolium multiflorum; experiment: Induction of shikimate accumulation in Lolium multiflorum (Italian ryegrass) at growth inhibition I50 level rate measured 7 days post treatment (reference value: 904 ug/g tissue); assay type: functional
Procedure, shortened: (§1)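 Plants were sprayed in the greenhouse at each species' I50 rate, with Tween 20 controls. Shoots were harvested at 7 DAT and rinsed free of surface glyphosate. Shikimic acid was measured by HPLC on a C18 column after 0.45 µm filtration, with 100 µL injected, isocratic 98% H2O (pH 3.0)/2% MeOH, at 1 mL flow.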

[2] = tested on: Zea mays; experiment: Induction of shikimate accumulation in non glyphosate-resistant Zea mays (maize) at growth inhibition I50 level rate measured 7 days post treatment (reference value: 161 ug/g tissue); assay type: functional
[3] = tested on: Zea mays; experiment: Induction of shikimate accumulation in glyphosate-resistant Zea mays (maize) at growth inhibition I50 level rate measured 7 days post treatment (reference value: 241 ug/g tissue); assay type: functional; procedure, shortened: as §1
[4] = tested on: Abutilon theophrasti; experiment: Induction of shikimate accumulation in Abutilon theophrasti (velvetleaf) at growth inhibition I50 level rate measured 7 days post treatment (reference value: 2 ug/g tissue); assay type: functional; procedure, shortened: as §1
[5] = tested on: Erigeron canadensis; experiment: Induction of shikimate accumulation in Conyza canadensis (horseweed) at growth inhibition I50 level rate measured 7 days post treatment (reference value: 251 ug/g tissue); assay type: functional; procedure, shortened: as §1
[6] = tested on: Pueraria montana var. lobata; experiment: Induction of shikimate accumulation in Pueraria montana var. lobata ( kudzu) at growth inhibition I50 level rate measured 7 days post treatment (reference value: 188 ug/g tissue); assay type: functional; procedure, shortened: as §1
[7] = tested on: Desmanthus illinoensis; experiment: Induction of shikimate accumulation in Desmanthus illinoensis (Illinois bundleflower) at growth inhibition I50 level rate measured 7 days post treatment (reference value: 21 ug/g tissue); assay type: functional
[8] = tested on: Senna occidentalis; experiment: Induction of shikimate accumulation in Senna occidentalis (coffee senna) at growth inhibition I50 level rate measured 7 days post treatment (reference value: 277 ug/g tissue); assay type: functional; procedure, shortened: as §1
[9] = tested on: Sesbania herbacea; experiment: Induction of shikimate accumulation in Sesbania herbacea at growth inhibition I50 level rate measured 7 days post treatment (reference value: 266 ug/g tissue); assay type: functional; procedure, shortened: as §1
[10] = tested on: Senna obtusifolia; experiment: Induction of shikimate accumulation in Senna obtusifolia (sicklepod) at growth inhibition I50 level rate measured 7 days post treatment (reference value: 348 ug/g tissue); assay type: functional; procedure, shortened: as §1
[11] = tested on: Glycine max; experiment: Induction of shikimate accumulation in glyphosate-resistant Glycine max (soybean) at growth inhibition I50 level rate measured 7 days post treatment (reference value: 65 ug/g tissue); assay type: functional; procedure, shortened: as §1
[12] = tested on: Glycine max; experiment: Induction of shikimate accumulation in non glyphosate-resistant Glycine max (soybean) at growth inhibition I50 level rate measured 7 days post treatment (reference value: 27 ug/g tissue); assay type: functional; procedure, shortened: as §1
[13] = tested on: Vigna unguiculata; experiment: Induction of shikimate accumulation in Vigna unguiculata (cowpea) at growth inhibition I50 level rate measured 7 days post treatment (reference value: 64 ug/g tissue); assay type: functional; procedure, shortened: as §1
[14] = tested on: Erigeron canadensis; experiment: Ratio of compound to AMPA level in Conyza canadensis (horseweed) at growth inhibition I50 level rate measured 7 days post treatment; assay type: organism-based; details: in vivo, 168 h
Procedure, shortened: (§2)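 Greenhouse plants (28/22 °C, 13 h photoperiod) were sprayed at each species' I50 rate with Tween 20 controls. Shoots were clipped 7 DAT and washed free of surface herbicide. Pooled ground tissue (1 g) was extracted twice with water under sonication. Extracts were derivatized with heptafluorobutanol/trifluoroacetic anhydride (90 °C, 1 h). Glyphosate and AMPA were quantified by GC-MS against derivatized standard curves, in duplicate.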

[15] = tested on: Pueraria montana var. lobata; experiment: Ratio of compound to AMPA level in Pueraria montana var. lobata ( kudzu) at growth inhibition I50 level rate measured 7 days post treatment; assay type: organism-based; details: in vivo, 168 h; procedure, shortened: as §2
[16] = tested on: Senna occidentalis; experiment: Ratio of compound to AMPA level in Senna occidentalis (coffee senna) at growth inhibition I50 level rate measured 7 days post treatment; assay type: organism-based; details: in vivo, 168 h; procedure, shortened: as §2
[17] = tested on: Desmanthus illinoensis; experiment: Ratio of compound to AMPA level in Desmanthus illinoensis (Illinois bundleflower) at growth inhibition I50 level rate measured 7 days post treatment; assay type: organism-based; details: in vivo, 168 h; procedure, shortened: as §2
[18] = tested on: Senna obtusifolia; experiment: Ratio of compound to AMPA level in Senna obtusifolia (sicklepod) at growth inhibition I50 level rate measured 7 days post treatment; assay type: organism-based; details: in vivo, 168 h; procedure, shortened: as §2
[19] = tested on: Glycine max; experiment: Ratio of compound to AMPA level in non glyphosate-resistant Glycine max (soybean) at growth inhibition I50 level rate measured 7 days post treatment; assay type: organism-based; details: in vivo, 168 h; procedure, shortened: as §2
[20] = tested on: Vigna unguiculata; experiment: Ratio of compound to AMPA level in Vigna unguiculata (cowpea) at growth inhibition I50 level rate measured 7 days post treatment; assay type: organism-based; details: in vivo, 168 h; procedure, shortened: as §2
[21] = tested on: Glycine max; experiment: Ratio of compound to AMPA level in glyphosate-resistant Glycine max (soybean) at growth inhibition I50 level rate measured 7 days post treatment; assay type: organism-based; details: in vivo, 168 h; procedure, shortened: as §2
[22] = tested on: Zea mays; experiment: Drug level in non glyphosate-resistant Zea mays (maize) assessed as AMPA level at growth inhibition I50 level rate measured 7 days post treatment; assay type: organism-based; details: in vivo, 168 h, BLD = below limit of detection
Procedure, shortened: (§3)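 Greenhouse plants (28/22 °C, 13 h photoperiod) were sprayed with glyphosate at each species' I50 rate, with Tween 20-treated controls. Shoots were cut at 7 DAT and rinsed to remove surface herbicide. Pooled ground tissue (1 g) was water-extracted twice with sonication, acidified, and washed with methylene chloride. Extracts were derivatized with heptafluorobutanol/TFAA (90 °C, 1 h) and measured by GC-MS against derivatized standards, in duplicate.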

[23] = tested on: Lolium multiflorum; experiment: Drug level in Lolium multiflorum (Italian ryegrass) assessed as AMPA level at growth inhibition I50 level rate measured 7 days post treatment; assay type: organism-based; details: in vivo, 168 h, BLD = below limit of detection; procedure, shortened: as §3
[24] = tested on: Erigeron canadensis; experiment: Drug level in Conyza canadensis (horseweed) assessed as AMPA level at growth inhibition I50 level rate measured 7 days post treatment; assay type: organism-based; details: in vivo, 168 h; procedure, shortened: as §3
[25] = tested on: Zea mays; experiment: Drug level in glyphosate-resistant Zea mays (maize) assessed as AMPA level at growth inhibition I50 level rate measured 7 days post treatment; assay type: organism-based; details: in vivo, 168 h, BLD = below limit of detection; procedure, shortened: as §3
[26] = tested on: Abutilon theophrasti; experiment: Drug level in Abutilon theophrasti (velvetleaf) assessed as AMPA level at growth inhibition I50 level rate measured 7 days post treatment; assay type: organism-based; details: in vivo, 168 h, BLD = below limit of detection; procedure, shortened: as §3
[27] = tested on: Pueraria montana var. lobata; experiment: Drug level in Pueraria montana var. lobata ( kudzu) assessed as AMPA level at growth inhibition I50 level rate measured 7 days post treatment; assay type: organism-based; details: in vivo, 168 h; procedure, shortened: as §3
[28] = tested on: Desmanthus illinoensis; experiment: Drug level in Desmanthus illinoensis (Illinois bundleflower) assessed as AMPA level at growth inhibition I50 level rate measured 7 days post treatment; assay type: organism-based; details: in vivo, 168 h; procedure, shortened: as §3
[29] = tested on: Sesbania herbacea; experiment: Drug level in Sesbania herbacea assessed as AMPA level at growth inhibition I50 level rate measured 7 days post treatment; assay type: organism-based; details: in vivo, 168 h, BLD = below limit of detection; procedure, shortened: as §3
[30] = tested on: Senna obtusifolia; experiment: Drug level in Senna obtusifolia (sicklepod) assessed as AMPA level at growth inhibition I50 level rate measured 7 days post treatment; assay type: organism-based; details: in vivo, 168 h; procedure, shortened: as §3

With `O=C(O)CNCP(=O)(O)O` [GLYPHOSATE] the Activity [1] was 6701 µg/g, the Activity [2] was 149 µg/g and the Activity [3] was 245 µg/g. It also gave an Activity [4] of 159 µg/g, an Activity [5] of 9101 µg/g and an Activity [6] of 8915 µg/g. It also gave an Activity [7] of 668 µg/g, an Activity [8] of 686 µg/g and an Activity [9] of 6828 µg/g. The Activity [10] was 1092 µg/g, the Activity [11] was 53 µg/g and the Activity [12] was 15251 µg/g. It also gave an Activity [13] of 16530 µg/g, a Ratio [14] of 84 and a Ratio [15] of 19. For the same molecule, the Ratio [16] was 21, the Ratio [17] was 2 and the Ratio [18] was 4. For the same molecule, the Ratio [19] was 38, the Ratio [20] was 6 and the Ratio [21] was 49. For the same molecule, the Drug uptake [22] was “BLD”, the Drug uptake [23] was “BLD” and the Drug uptake [24] was 314 ng/g. The Drug uptake [25] was “BLD”, the Drug uptake [26] was “BLD” and the Drug uptake [27] was 297 ng/g. For the same molecule, the Drug uptake [28] was 1513 ng/g, the Drug uptake [29] was “BLD” and the Drug uptake [30] was 1834 ng/g.

Reference: ChEMBL document CHEMBL3046087, “Aminomethylphosphonic acid accumulation in plant species treated with glyphosate” (J Agric Food Chem, 2008)
